# Assay outcomes: PubChem, several laboratories
# Sampled rows, rich in hits. Any-hit rate of the full collection: about 12%.
# Dynein transport: blocks dynein driven cargo transport along microtubules. 3617.4 mouse cells, GR-EGFP nuclear translocation imaging; test concentration mostly 20 µM; stimulated with dexamethasone, 1 µM; hits give low values. z-score, hits read low. 220,000 tested, 0.47% active. AID 1381;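 active means plate z-score of nuclear minus cytoplasmic receptor signal below a set negative limit, without overly bright fluorescence or cell loss, cut at about -3.5 in these data, passing the limit was not always enough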;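 further: z-score of nuclear minus cytoplasmic ring GR-EGFP intensity difference per well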
#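 Buffer or medium: Induction medium lacking tetracycline, stripped serum | Also added: Dexamethasone agonist, 1.0 µM final, for 30 min | Timing: 48 h induction, 1 h compound, 30 min dex at 37 °C | Detection: Formaldehyde fixation, Hoechst nuclear stain, 10x automated fluorescence imaging | Measure: Nuclear versus cytoplasmic GR-EGFP signal, averaged per well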
# CHOP inhibitor: CHOP inhibition in unfolded protein response; 220,000 tested, 3.8% active; AID 2732; CHO-K1 CHOP-promoter luciferase, tunicamycin-induced, 15-18 h; inhibition, % at 10 µM;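 active means compounds that reduced the stress-induced luciferase reporter signal by more than about 70% of percent inhibition, limit read from the data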;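 further: 0% = tunicamycin plus vehicle and 100% = wells without tunicamycin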
# b-catenin transl: alters nuclear translocation of beta-catenin in HeLa cells | immunofluorescence imaging | nuclear translocation activity, % at 5 µM | 190,000 tested, 0.3% active | AID 1665;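 active means nuclear translocation activity above 50% at 5 µM, with a well cell count of 50 or more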;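 further: per-cell ratio of nuclear to cytoplasmic median beta-catenin stain intensity; plate controls were DMSO negative control for no effect and GSK-3 inhibitor IX positive control for full effect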
#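 System: HeLa cells, endogenous beta-catenin; compound dosing: 5 µM primary single dose, 0.1% DMSO, 0.02–20 µM confirmation series; incubation: 24 h compound exposure at 37°C, 5% CO2; signal: beta-catenin immunofluorescence imaging with DAPI; evaluation: % activation, nuclear-to-cytoplasmic median beta-catenin signal ratio per cell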
# Autophagy mod: alters autophagy in cells | calls only at 10 µM (by protocol) | 190,000 tested, 0.98% active | MEF GFP-LC3 puncta imaging; test concentration mostly 10 µM;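 active means percentage of spot-positive cells more than 3 SD above its plate mean, without a fluorescence outlier flag or 80% toxicity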;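 further: spot-positive cell cutoff set from DMSO-treated cells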
# MT stabilize HCS: microtubule stabilizers in HeLa cells; HeLa tubulin immunostaining HCS, 24 h; share of cells brighter than vehicle mean+2SD; % tubulin-high responders, % at 10 µM; 200,000 tested, 0.83% active; AID 2205;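 active means plate Z-score above 3 for both tubulin-high and condensed-nucleus cell shares, with cell loss under 80%, at 10 µM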;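 further: anti alpha tubulin signal scored within the nucleus-defined area of each cell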
# L major viab: reduces viability of Leishmania major promastigotes; inhibition, % at 10 µM; resazurin fluorescence viability; 200,000 tested, 9% active; in the data active means inhibition above about 50%;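 further: promastigotes grown with compound for 44 hours at 28 °C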
# * marks the source's active call; other numbers are inactive results; i = inactive; . = no result given; + = active, no number.
SMILES,Dynein transport,CHOP inhibitor,b-catenin transl,Autophagy mod,MT stabilize HCS,L major viab
Cc1cc(N)n(Cc2cccs2)n1,0.16,-5,-1,i,3,-6
COc1cccc(N(CC(=O)NCC2CCCO2)C(=O)CCC(=O)Nc2nccs2)c1 (centres undefined),0.27,19,0,i,3,-1
CCN(c1ccccc1)S(=O)(=O)c1ccc(OC)c(NC(=O)CNCC(C)O)c1 (centres undefined),-0.61,5,1,i,6,64*
COCCNC(=O)CN(C(=O)CCC(=O)Nc1cc(C)on1)c1ccccc1C,1.9,7,1,i,2,-9
COc1ccc(NC(=S)NN(C)C(=S)Nc2ccc(OC)cc2)cc1,-0.77,12,.,i,7,-2
O=C(OCC(=O)N1CCN(S(=O)(=O)c2ccccc2)CC1)c1ccc([N+](=O)[O-])o1,-0.91,13,-5,i,7,95*
O=C(/C=C\Nc1ccc2c(c1)OCO2)c1ccc2c(c1)OCO2,0.16,37,1,i,1,-6
CCc1ccc(C(O)(c2ccccc2OC)C(CN2CCOCC2)c2ccccc2)cc1 (centres undefined),2.1,-10,0,i,3,34
Cc1c(Cl)cccc1NC(=O)CNC(=O)c1ccccc1F,-1.3,12,-2,i,3,-8
O=C(NC(=S)Nc1nc2c(ccc3ccccc32)s1)c1cccs1,0.49,58,-4,i,4,38
CCOC(=O)c1ccccc1NC(=O)CN(c1ccccc1)S(=O)(=O)N(C)C,-0.13,60,-1,i,2,15
CC(=O)c1cc(-c2ccccc2)n(CC(=O)N2CCCCC2)c1C,-0.13,20,.,i,3,-9
COc1ccc(-c2noc(CN3CCN(c4ccccc4F)CC3)n2)cc1OC,0.43,16,-2,i,3,25
CC(C)(C)c1csc(NC(=O)c2ccc(Cl)s2)n1,-1,73*,-2,i,2,23
O=C(NC(=S)Nc1ccc(CN2CCOCC2)cc1)c1ccc([N+](=O)[O-])cc1Cl,-0.0053,4,-3,i,4,100*
O=C(Cc1ccc(-c2ccccc2)cc1)NCc1ccccc1,-0.16,46,55*,i,6,-2
CCOC(=O)c1ccc(NC(=O)NC2CC3CCC(C2)N3Cc2nnnn2C(C)(C)C)cc1 (centres undefined),-1.4,-48,-6,i,2,-1
O=c1cc(N2CCCCC2)c(-c2ccccc2)nn1Cc1ccccc1,-0.16,85*,-1,i,3,13
Cc1ccc(S(=O)(=O)CCC(=O)NCCN2C(=O)S/C(=C\c3ccccc3)C2=O)cc1,-1.3,37,2,i,7,8
Cc1ccc(NC(=S)NC2CC3CCCC(C2)N3Cc2ccco2)cc1 (centres undefined),0.08,-1,1,i,8,90*
O=C(CCN1CCN(c2ccccc2)CC1)N/N=C/c1ccccc1OC(F)F,0.14,14,.,+,5,5
O=S(=O)(/N=C(/Nc1ccc(Cl)c(S(=O)(=O)Nc2ccccc2Cl)c1)c1ccc(F)cc1)c1ccccc1,-0.26,29,-1,i,3,4
Cc1ccccc1OCC(=O)Nc1cccc(C(=O)O)c1,1.1,89*,-3,i,1,2
Cc1ccc(-n2cc(-c3ccccc3)[nH]c2=O)cc1F,0.45,-29,.,i,3,-6
COc1ccc(N2CCN(C(CNC(=O)C(=O)NCCc3c[nH]c4ccccc34)c3ccco3)CC2)cc1 (centres undefined),-0.48,70,1,i,3,65*
SMILES,Dynein transport,CHOP inhibitor,b-catenin transl,Autophagy mod,MT stabilize HCS,L major viab
Cc1ccc(-c2cc(C(=O)N3N=C(C(F)F)CC3(O)C(F)F)c3ccccc3n2)cc1C (centres undefined),-0.11,-2,-3,i,5,61*
O=C(CSc1nnc2ccccn12)Nc1ccc(S(=O)(=O)N2CCOCC2)cc1,-0.072,0,-2,i,1,-4
Clc1ccc(-c2nnc(CSc3nnc(-c4cccs4)o3)o2)cc1,-0.91,70*,-1,i,3,-7
Cc1c(C(=O)C(=O)N2CC=C(c3ccccc3)CC2)c2ccccc2n1C,-0.54,-13,62*,i,15,0
CCN(CC)CCN(C)c1ccc(N2C(=O)C3CC=CCC3C2=O)cc1[N+](=O)[O-] (centres undefined),0.03,25,-1,+,4,4
CCOC(=O)c1sc(Nc2cccc(C)c2C)nc1C,-0.0045,3,.,i,2,3
O=C(OCC(=O)N1CCc2ccccc2C1)c1cccs1,0.14,-19,0,i,5,-2
O=C(NC1CCCCCC1)c1ccc(CN2CCOCC2)cc1,1.2,-12,-1,i,3,59*
COc1ccc(NS(=O)(=O)c2cccc(NC(=O)COc3ccc(OC)cc3)c2)cc1,-1.4,17,0,.,.,.
COc1ccc(/C=N/NC(=O)CSc2ccccc2)cc1OC,0.86,40,-2,i,2,-6
O=S(=O)(Nc1ccccn1)c1cccs1,2.8,-11,-1,i,3,3
Cc1ccc(NS(=O)(=O)c2cc(C(=O)Nc3cccc([N+](=O)[O-])c3)ccc2C)cc1,0.097,47,2,i,3,67*
C=CCc1cc(Cl)ccc1OCCNCCCOC,-0.14,2,-2,i,4,100*
Cc1ccc(Oc2cc(NC(=O)CCCn3nc([N+](=O)[O-])c(Cl)c3C)cc([N+](=O)[O-])c2)cc1,-0.42,81*,-1,i,3,24
COc1ccc(-c2cc(C3CCN(c4cc(Cl)nc(N)n4)CC3)[nH]n2)cc1,0.84,73*,.,i,2,31
Cc1ccc(S(=O)(=O)NC2=C(N3CCN(c4ccccc4F)CC3)C(=O)c3ccccc3C2=O)cc1,-0.5,40,-1,i,2,96*
O=C(N/N=C/c1ccc(Cl)cc1)C(=O)N1CCCCCC1,-0.78,3,-1,i,3,18
O=C(CCNc1ccc(F)cc1)c1ccco1,-2,-12,-1,i,3,97*
CCCCCN1C(=O)Cn2c(nc3ccccc3c2=O)C1C (centres undefined),-0.37,15,2,i,2,-2
CN(C)c1ccc(/C=N\NC(=O)c2ccc(Cn3cc(Cl)cn3)cc2)cc1,-0.73,13,-3,i,29*,-4
Cc1ccc(NC(=S)N(CCCN2CCC(C)CC2)Cc2ccco2)cc1C,1.9,24,-2,i,3,82*
Cn1c(N)c(C(=O)COC(=O)c2cc(C(F)(F)F)nc3ccccc23)c(=O)n(C)c1=O,0.094,22,.,i,3,13
